# Screens (PubChem BioAssay)
# T cruzi HTS = blocks T. cruzi growth inside host cells. AID 651903. activity score (inhibition), % at 5.01 µM. intracellular Trypanosoma cruzi in host cells, plate reader. 22,000 compounds, 4.9% hits; in the data active = activity score above about 55%;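 also: parasites and compound incubated about four days before reading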
# YB-1 expression = YB-1 expression inhibition. U2OS, qRT-PCR YB-1 vs CDIP delta delta Cp, 16 h; hits give high values; zero = DMSO, each unit about twofold. delta delta Cp (YB-1 minus CDIP) (concentration not given with the values). 30,000 compounds, 0.37% hits;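 active = delta delta Cp rounded down to an integer at or above 3, about 3 SD of DMSO wells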;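 also: higher means less YB-1 transcript or more CDIP transcript relative to DMSO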
# INS-1E ATP HTS = INS-1E beta cell protection from cytokine death; INS-1E cytokine-induced death, ATP luminescence, 48 h; normalised: neutral wells 0, positive control 100; protection from cytokine-induced ATP loss, % at 10 µM; 20,000 compounds, 0.1% hits; AID 488910;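 active = mean replicate protection from cytokine-induced ATP loss at least 50% and at least 75% of replicates each reaching 50%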
#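 Assay system – rat INS-1E insulinoma cell line · Quantity – 8000 cells per well · Buffer or medium – RPMI without phenol red, 5% FBS · Schedule – 48 h co-treatment, 10 min post-lysis read · Technique – luminescent ATP assay (CellTiter-Glo)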
# Hits are given with their value; 0 = inactive; - = no result given. The sample as a whole holds a higher share of hits than the screen did.
SMILES,T cruzi HTS,YB-1 expression,INS-1E ATP HTS
O=C(O)C1=C[C@H](c2ccc3c(c2)Cc2ccccc2-3)C[C@H](OCCCCO)O1,-,0,-
C[C@@H]1CN([C@@H](C)CO)C(=O)Cc2cc(NC(=O)Cc3cn(C)c4ccccc34)ccc2O[C@@H]1CN(C)Cc1ccc2c(c1)OCO2,0,0,0
C[C@H]1CN([C@@H](C)CO)C(=O)Cc2cc(NC(=O)C3CCCCC3)ccc2O[C@H]1CN(C)Cc1ccc(Oc2ccccc2)cc1,0,0,0
COc1ccc(CN(C)C[C@@H]2Oc3c(NC(=O)Nc4ccc(C(F)(F)F)cc4)cccc3C(=O)N([C@H](C)CO)C[C@@H]2C)cc1,81.0,0,0
C[C@@H]1CN([C@H](C)CO)C(=O)c2cccc(NC(=O)C3CCOCC3)c2O[C@H]1CN(C)Cc1ccc(C(=O)Nc2ccccc2N)cc1,0,0,0
C[C@H](CO)N1C[C@H](C)[C@H](CN(C)C(=O)Nc2ccccc2)Oc2ccc(NC(=O)Nc3cccc4ccccc34)cc2C1=O,0,0,0
Cc1noc(C)c1S(=O)(=O)Nc1ccc2c(c1)C(=O)N([C@@H](C)CO)C[C@@H](C)[C@@H](CN(C)Cc1ccc(Cl)c(Cl)c1)O2,0,0,0
C[C@H](CO)N1C[C@H](C)[C@H](CN(C)CC2CC2)Oc2ccc(NC(=O)C3CC3)cc2C1=O,0,0,0
C[C@@H]1CCCCO[C@@H](CN(C)Cc2ccncc2)[C@@H](C)CN([C@H](C)CO)C(=O)c2cc(NC(=O)Nc3ccc4c(c3)OCO4)ccc2O1,0,0,0
C[C@@H]1CCCCO[C@H](CN(C)Cc2ccc(C(F)(F)F)cc2)[C@@H](C)CN([C@H](C)CO)C(=O)c2cc(NC(=O)Nc3ccc(F)cc3)ccc2O1,71,0,0
COc1ccc(NC(=O)Nc2ccc3c(c2)C(=O)N([C@@H](C)CO)C[C@H](C)[C@@H](CN(C)CC2CCCCC2)O3)cc1,0,0,-
COc1ccc(NC(=O)Nc2cccc3c2O[C@@H](CN(C)Cc2ccc(C(F)(F)F)cc2)[C@H](C)CN([C@H](C)CO)C3=O)cc1,0,0,0
C[C@@H]1CN([C@H](C)CO)C(=O)Cc2cc(NC(=O)Cn3cnnn3)ccc2O[C@@H]1CN(C)Cc1ccc(C(=O)Nc2ccccc2N)cc1,0,0,0
C[C@@H]1CN([C@@H](C)CO)C(=O)Cc2cc(NC(=O)Cc3ccccc3)ccc2O[C@@H]1CN(C)Cc1ccccc1,0,0,0
C[C@@H]1CN([C@H](C)CO)C(=O)c2cccc(NC(=O)CCCCCC(=O)Nc3ccccc3N)c2O[C@@H]1CN(C)S(=O)(=O)c1cn(C)cn1,0,0,0
C[C@@H]1CN([C@@H](C)CO)C(=O)c2cc(NC(=O)Cn3cnnn3)ccc2O[C@H]1CN(C)C(=O)Nc1ccc(C(F)(F)F)cc1,0,0,0
O=C(N/N=C/c1cccc2ccccc12)c1ccccn1,0,0,0
COc1ccc(S(=O)(=O)Nc2ccc3c(c2)CC(=O)N([C@H](C)CO)C[C@H](C)[C@H](CN(C)Cc2ccccc2)O3)cc1,0,0,0
COc1ccc(CN(C)C[C@@H]2Oc3ccc(NS(=O)(=O)c4ccccc4)cc3CC(=O)N([C@@H](C)CO)C[C@@H]2C)cc1,0,0,0
C[C@@H]1CN([C@H](C)CO)C(=O)c2cccc(N(C)C)c2O[C@H]1CN(C)Cc1ccc(Oc2ccccc2)cc1,69.6,0,0
C[C@@H]1CN([C@H](C)CO)C(=O)Cc2cc(NC(=O)C3CCCCC3)ccc2O[C@H]1CN(C)Cc1ccc(Oc2ccccc2)cc1,76,0,0
COc1ccc(S(=O)(=O)Nc2ccc3c(c2)CC(=O)N([C@H](C)CO)C[C@@H](C)[C@H](CN(C)Cc2ccc4c(c2)OCO4)O3)cc1,66,0,0
C[C@H](CO)N1C[C@H](C)[C@@H](CN(C)C(=O)Nc2ccc(C(F)(F)F)cc2)Oc2ccc(NC(=O)C3CC3)cc2C1=O,0,3.34,0
O=C(N/N=C/c1ccc2ccccc2c1O)c1ccccn1,61.1,0,0
COc1ccc(S(=O)(=O)Nc2ccc3c(c2)CC(=O)N([C@H](C)CO)C[C@@H](C)[C@@H](CN(C)Cc2ccc(-c4ccccc4)cc2)O3)cc1,72,0,0
SMILES,T cruzi HTS,YB-1 expression,INS-1E ATP HTS
C[C@@H]1CN([C@H](C)CO)C(=O)c2cccc(NC(=O)C3CCCCC3)c2O[C@@H]1CN(C)Cc1ccc(Oc2ccccc2)cc1,0,0,0
C[C@@H]1CCCCO[C@H](CN(C)C(=O)CCC(F)(F)F)[C@@H](C)CN([C@H](C)CO)C(=O)c2cc(NC(=O)C3CCCCC3)ccc2O1,0,0,0
C[C@@H]1CN([C@H](C)CO)C(=O)c2cccc(NS(=O)(=O)c3ccc(Cl)cc3)c2O[C@H]1CN(C)Cc1ccc(Oc2ccccc2)cc1,58.2,0,0
C=CCNC(=O)[C@@H]1[C@H]2C(=O)O[C@H](c3ccccc3)[C@H](c3ccccc3)N2[C@H](c2ccccc2OCCO)[C@@]12C(=O)N(C(=O)OCCOC)c1ccccc12,-,0,-
O=C(CCCCCC(=O)N/N=C/c1ccc(O)c2ccccc12)NO,0,0,57.3
C[C@H]1CN([C@@H](C)CO)C(=O)c2cccc(NC(=O)Nc3ccccc3)c2O[C@@H]1CN(C)Cc1ccc(C(=O)Nc2ccccc2N)cc1,73.6,0,0
Cc1noc(C)c1NC(=O)Nc1cccc2c1O[C@@H](CN(C)S(C)(=O)=O)[C@@H](C)CN([C@@H](C)CO)C2=O,67,0,0
C[C@@H]1CCCCO[C@@H](CN(C)Cc2ccc(C(F)(F)F)cc2)[C@@H](C)CN([C@H](C)CO)C(=O)c2cc(NC(=O)Nc3ccc(C(F)(F)F)cc3)ccc2O1,72,0,0
C[C@@H]1CCCCO[C@H](CN(C)Cc2ccc(C(F)(F)F)cc2)[C@@H](C)CN([C@H](C)CO)C(=O)c2cc(NC(=O)NC3CCCCC3)ccc2O1,0,0,0
O=C(CCCCC(=O)N/N=C/c1cc(O)ccc1O)NO,0,0,0
C[C@H]1CN([C@@H](C)CO)C(=O)c2cccc(NS(=O)(=O)c3ccc(Cl)cc3)c2O[C@H]1CN(C)Cc1ccc(Oc2ccccc2)cc1,0,0,0
C[C@H]1CN([C@@H](C)CO)C(=O)Cc2cc(NC(=O)Cc3ccccc3)ccc2O[C@H]1CN(C)Cc1ccc(C(F)(F)F)cc1,68.7,0,0
C[C@@H]1CN([C@H](C)CO)C(=O)c2cccc(NC(=O)c3cnccn3)c2O[C@H]1CN(C)Cc1ccc(C(=O)Nc2ccccc2N)cc1,0,0,0
Cc1ccc(-c2nnc(-n3cnc4cc(C)c(C)cc43)c3ccccc23)cc1,-,3.8,-
C[C@@H]1CN([C@@H](C)CO)C(=O)c2cccc(NS(=O)(=O)c3ccc(Cl)cc3)c2O[C@@H]1CN(C)Cc1ccc(Oc2ccccc2)cc1,66.5,0,0
